In ChEMBL document CHEMBL1140035, “4"-Benzoylureido-TSAO derivatives as potent and selective non-nucleoside HCMV inhibitors. Structure-activity relationship and mechanism of antiviral action” (J Med Chem, 2008):
In brackets after ≈: the same amount, converted by molar mass. Activity calls are given as the source filed them. The rule behind the calls is not given here.

What was measured:
Human betaherpesvirus 5 [1] = assay: Antiviral activity against HCMV 530 with […] and DNA polymerase mutation in HEL cells assessed as reduction of virus-induced cytopathogenicity; assay type: functional, organism-based; conditions: Human betaherpesvirus 5, HEL
How it was run: (§1)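 Drug-resistant HCMV clinical isolates from immunocompromised patients, carrying UL97 and/or DNA polymerase mutations. Confluent HEL fibroblasts infected at 100 PFU/well for 2 h, then residual virus was removed. Medium with serial compound concentrations added in duplicate for 7 days at 37 °C. After ethanol fixation, cytopathicity was scored microscopically. EC50 is the concentration reducing cytopathicity by 50%.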

Human betaherpesvirus 5 [2] = assay: Antiviral activity against foscarnet-resistant HCMV with DNA polymerase mutant in HEL cells assessed as reduction of virus-induced cytopathogenicity; assay type: functional, organism-based; conditions: Human betaherpesvirus 5, HEL
How it was run: (§2)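 Resistant mutants raised in vitro by serial passage of HCMV AD-169 under rising drug concentrations. Confluent HEL fibroblasts infected at 100 PFU/well for 2 h, then the inoculum was removed. Cells were kept with serial compound concentrations in duplicate for 7 days at 37 °C. After ethanol fixation, cytopathicity was scored microscopically. EC50 is the concentration halving virus-induced cytopathicity.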

Human betaherpesvirus 5 [3] = assay: Antiviral activity against HCMV 521 with […] and DNA polymerase mutation in HEL cells assessed as reduction of virus-induced cytopathogenicity; assay type: functional, organism-based; conditions: Human betaherpesvirus 5, HEL; how it was run: as §1
Human betaherpesvirus 5 [4] = assay: Antiviral activity against ganciclovir-resistant HCMV with DNA polymerase mutant in HEL cells assessed as reduction of virus-induced cytopathogenicity; assay type: functional, organism-based; conditions: Human betaherpesvirus 5, HEL; how it was run: as §2
Human betaherpesvirus 5 [5] = assay: Antiviral activity against acyclovir-resistant HCMV with DNA polymerase mutant in HEL cells assessed as reduction of virus-induced cytopathogenicity; assay type: functional, organism-based; conditions: Human betaherpesvirus 5, HEL; how it was run: as §2
Human betaherpesvirus 5 [6] = assay: Antiviral activity against (S)-3-hydroxy-2-phosphonomethoxypropyl cytosine-resistant HCMV with DNA polymerase mutant in HEL cells assessed as reduction of virus-induced cytopathogenicity; assay type: functional, organism-based; conditions: Human betaherpesvirus 5, HEL; how it was run: as §2
Human betaherpesvirus 5 [7] = assay: Antiviral activity against (S)-3-hydroxy-2-phosphonomethoxypropyl adenine-resistant HCMV with DNA polymerase mutant in HEL cells assessed as reduction of virus-induced cytopathogenicity; assay type: functional, organism-based; conditions: Human betaherpesvirus 5, HEL; how it was run: as §2
Human betaherpesvirus 5 [8] = assay: Antiviral activity against HCMV 6 with […] mutation in HEL cells assessed as reduction of virus-induced cytopathogenicity; assay type: functional, organism-based; conditions: Human betaherpesvirus 5, HEL; how it was run: as §1
[9] = Cytotoxicity against HEL cells assessed as reduction in cell growth after 3 days; assay type: cell-based; conditions: human
How it was run: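 HEL cells were seeded at 5 × 10³ cells/well and allowed to proliferate for 24 h. Compound-containing medium was then added at several concentrations for 3 days at 37 °C. Cells were counted with a Coulter counter. CC50, the concentration reducing cell growth by 50% versus untreated controls, was read from plots of cell number (% of control) against concentration.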

Human betaherpesvirus 5 [10] = assay: Antiviral activity against HCMV Davis in HEL cells assessed as reduction of virus-induced cytopathogenicity after 7 days; assay type: functional, organism-based; conditions: Human betaherpesvirus 5, Davis, 168 h
How it was run: (§3)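 Confluent HEL fibroblasts were infected with strain AD-169 or Davis at 100 PFU/well. After 2 h, residual virus was removed and medium with serial compound concentrations was added, in duplicate. Plates were held 7 days at 37 °C, fixed with ethanol, and scored microscopically for virus-induced cytopathicity. EC50 is the concentration reducing cytopathicity by 50%.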

Human betaherpesvirus 5 [11] = assay: Antiviral activity against HCMV AD169 in HEL cells assessed as reduction of virus-induced cytopathogenicity after 7 days; assay type: functional, organism-based; conditions: Human betaherpesvirus 5, AD169, HEL, 168 h; how it was run: as §3
[12] = Cytotoxicity against HEL cells assessed as alteration in cell morphology after 3 days; assay type: cell-based; conditions: human
How it was run: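 Minimum cytotoxic concentration: the lowest compound concentration causing a microscopically detectable alteration of HEL cell morphology.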

Human betaherpesvirus 5 [13] = assay: Antiviral activity against HCMV in HEL cells assessed as reduction of virus-induced cytopathogenicity administered at 56 hrs post infection; assay type: functional, organism-based
How it was run: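 Time-of-addition: confluent HEL cultures were infected with about 100 PFU/well of HCMV Davis. Compound dilutions were added at 0 h or at later time points post infection, with one plate set per time point. Seven days after infection, plates were ethanol-fixed and Giemsa-stained. Antiviral effect was scored microscopically and EC50 calculated.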

Structure (SMILES) | EC50 (Human betaherpesvirus 5 [1]) [µg/mL] | EC50 (Human betaherpesvirus 5 [2]) [µg/mL] | EC50 (Human betaherpesvirus 5 [3]) [µg/mL] | EC50 (Human betaherpesvirus 5 [4]) [µg/mL] | EC50 (Human betaherpesvirus 5 [5]) [µg/mL] | EC50 (Human betaherpesvirus 5 [6]) [µg/mL] | EC50 (Human betaherpesvirus 5 [7]) [µg/mL] | EC50 (Human betaherpesvirus 5 [8]) [µg/mL] | CC50 at 72 h [9] [µM] | EC50 (Human betaherpesvirus 5 [10]) [µM] | EC50 (Human betaherpesvirus 5 [11]) [µM] | MCC at 72 h [12] [µM] | Activity (Human betaherpesvirus 5 [13])
Nc1ncnc2c1ncn2C[C@@H](CO)OCP(=O)(O)O | 1.2 (≈ 3.96 µM) | 0.11 (≈ 0.363 µM) | 2.3 (≈ 7.59 µM) | 2 (≈ 6.6 µM) | 0.081 (≈ 0.267 µM) | 3.3 (≈ 10.9 µM) | 6.2 (≈ 20.4 µM) | 0.91 (≈ 3 µM) |  |  |  |  | 
CCOC(=O)NC(=O)NC1=CS(=O)(=O)O[C@@]12[C@@H](CO[Si](C)(C)C(C)(C)C)O[C@@H](n1cc(C)c(=O)n(C)c1=O)[C@@H]2O[Si](C)(C)C(C)(C)C |  |  |  |  |  |  |  |  | 14 | 2.8 | 2.3 | 10 | 
Cc1cn([C@@H]2O[C@H](CO[Si](C)(C)C(C)(C)C)[C@@]3(OS(=O)(=O)C=C3NC(N)=O)[C@H]2O[Si](C)(C)C(C)(C)C)c(=O)n(C)c1=O |  |  |  |  |  |  |  |  | 11 | 2 | > 3.2 | 16 | 
Cc1cn([C@@H]2O[C@H](CO[Si](C)(C)C(C)(C)C)[C@@]3(OS(=O)(=O)C=C3NC(=O)Nc3ccccc3)[C@H]2O[Si](C)(C)C(C)(C)C)c(=O)n(C)c1=O |  |  |  |  |  |  |  |  | 1.3 | 0.38 | ≥ 0.14 | 1.4 | 
Cc1cn([C@@H]2O[C@H](CO[Si](C)(C)C(C)(C)C)[C@@]3(OS(=O)(=O)C=C3NC(=O)NC(=O)c3ccccc3)[C@H]2O[Si](C)(C)C(C)(C)C(C)C)c(=O)n(C)c1=O |  |  |  |  |  |  |  |  | ≥ 100 | 3.9 | 12.1 | ≥ 100 | 
CC(C)(C)[Si](C)(C)OCCC1(CO[Si](C)(C)C(C)(C)C)OS(=O)(=O)C=C1NC(=O)NC(=O)c1ccccc1 (stereo not given) |  |  |  |  |  |  |  |  | > 100 | > 100 | > 100 | > 100 | 
CCOC(=O)CNC(=O)NC1=CS(=O)(=O)O[C@@]12[C@@H](CO[Si](C)(C)C(C)(C)C)O[C@@H](n1cc(C)c(=O)n(C)c1=O)[C@@H]2O[Si](C)(C)C(C)(C)C |  |  |  |  |  |  |  |  | 13 | > 3.2 | > 3.2 | 16 | 
Nc1ccn(C[C@@H](CO)OCP(=O)(O)O)c(=O)n1.O.O [CIDOFOVIR] | 0.62 | 0.1 | 0.79 | 0.59 | 0.069 | 2.2 | 3.1 | 0.49 |  |  |  |  | 
Cc1cn([C@@H]2O[C@H](CO[Si](C)(C)C(C)(C)C)[C@@]3(OS(=O)(=O)C=C3NC(=O)NC(=O)c3ccccc3)[C@H]2O[Si](C)(C)C(C)(C)C)c(=O)n(C)c1=O |  |  |  |  |  |  |  |  | > 200 | 2.4 | 11 | ≥ 80 | inactive
Cc1cn([C@@H]2O[C@H](CO[Si](C)(C)C(C)(C)C)[C@@]3(OS(=O)(=O)C=C3NC(=O)NCc3ccccc3)[C@H]2O[Si](C)(C)C(C)(C)C)c(=O)n(C)c1=O |  |  |  |  |  |  |  |  | 4.1 | 1.1 | 1.3 | 4 | 
Nc1nc2c(ncn2COCCO)c(=O)[nH]1 [ACYCLOVIR] | 22 (≈ 97.7 µM) | 173 (≈ 768 µM) | 7.7 (≈ 34.2 µM) | 4.8 (≈ 21.3 µM) | 130 (≈ 577 µM) | 12 (≈ 53.3 µM) | 7.9 (≈ 35.1 µM) | 91 (≈ 404 µM) |  |  |  |  | 
CC(=O)O[C@H]1[C@H](n2cc(C)c(=O)n(C)c2=O)O[C@H](COC(=O)c2ccccc2)[C@@]12OS(=O)(=O)C=C2NC(=O)NC(=O)c1ccccc1 |  |  |  |  |  |  |  |  | > 100 | > 100 | > 100 | > 100 | 
CCNC(=O)NC1=CS(=O)(=O)O[C@@]12[C@@H](CO[Si](C)(C)C(C)(C)C)O[C@@H](n1cc(C)c(=O)n(C)c1=O)[C@@H]2O[Si](C)(C)C(C)(C)C |  |  |  |  |  |  |  |  | 10 | 2 | 1.8 | ≥ 3.2 | 
CC(=O)N[C@@H]1O[C@H](CO[Si](C)(C)C(C)(C)C)[C@@]2(OS(=O)(=O)C=C2NC(=O)NC(=O)c2ccccc2)[C@H]1O[Si](C)(C)C(C)(C)C |  |  |  |  |  |  |  |  | > 100 | > 20 | > 20 | 100 | 
Cc1cn([C@@H]2O[C@H](COCc3ccccc3)[C@@]3(OS(=O)(=O)C=C3NC(=O)NC(=O)c3ccccc3)[C@H]2O[Si](C)(C)C(C)(C)C)c(=O)n(C)c1=O |  |  |  |  |  |  |  |  | > 50 | > 50 | > 50 | > 50 | 
Cc1cn([C@@H]2O[C@H](CO[Si](C(C)C)(C(C)C)C(C)C)[C@@]3(OS(=O)(=O)C=C3NC(=O)NC(=O)c3ccccc3)[C@H]2O[Si](C)(C)C(C)(C)C)c(=O)n(C)c1=O |  |  |  |  |  |  |  |  | > 100 | 4.2 | 6.3 | ≥ 100 | 
Cc1cn([C@@H]2O[C@H](COC(=O)c3ccccc3)[C@@]3(OS(=O)(=O)C=C3NC(=O)NC(=O)c3ccccc3)[C@H]2O)c(=O)n(C)c1=O |  |  |  |  |  |  |  |  | > 100 | > 100 | > 100 | > 100 | 
Nc1nc(N)c2ncn(CCOCP(=O)(O)O)c2n1 [PMEDAP] | 12 (≈ 41.6 µM) | 44 (≈ 153 µM) | 6.7 (≈ 23.2 µM) | 1.6 (≈ 5.55 µM) | 38 (≈ 132 µM) | 5.2 (≈ 18 µM) | 2.8 (≈ 9.72 µM) | 26 (≈ 90.2 µM) |  |  |  |  | 
Nc1nc2c(ncn2COC(CO)CO)c(=O)[nH]1 [GANCICLOVIR] | 6.2 (≈ 24.3 µM) | 1.5 (≈ 5.88 µM) | 6 (≈ 23.5 µM) | 7.6 (≈ 29.8 µM) | 0.54 (≈ 2.12 µM) | 4.9 (≈ 19.2 µM) | 9.1 (≈ 35.7 µM) | 9.4 (≈ 36.8 µM) |  |  |  |  | 
Cc1cn([C@@H]2O[C@H](CO)[C@@]3(OS(=O)(=O)C=C3NC(=O)NC(=O)c3ccccc3)[C@H]2O[Si](C)(C)C(C)(C)C)c(=O)n(C)c1=O |  |  |  |  |  |  |  |  | 16 | > 4 | > 4 | 20 | 
Cc1cn([C@@H]2O[C@H](CO)[C@@]3(OS(=O)(=O)C=C3NC(=O)NC(=O)c3ccccc3)[C@H]2O)c(=O)n(C)c1=O |  |  |  |  |  |  |  |  | > 50 | > 100 | > 100 | 100 | 
Nc1ncnc2c1ncn2CCOCP(=O)(O)O [ADEFOVIR] | 42 (≈ 154 µM) | 128 (≈ 469 µM) | 20 (≈ 73.2 µM) | 5.8 (≈ 21.2 µM) | 137 (≈ 501 µM) | 18 (≈ 65.9 µM) | 9.1 (≈ 33.3 µM) | 90 (≈ 329 µM) |  |  |  |  | 
Cc1cn([C@@H]2O[C@H](CO[Si](C)(C)C(C)(C)C)[C@@]3(OS(=O)(=O)C=C3NC(=O)N(C(=O)Nc3ccccc3)c3ccccc3)[C@H]2O[Si](C)(C)C(C)(C)C)c(=O)n(C)c1=O |  |  |  |  |  |  |  |  | 13 | > 10 | 15 | 46 | 
Cc1cn([C@@H]2O[C@H](CO[Si](C)(C)C(C)(C)C)[C@@]3(OS(=O)(=O)C=C3NC(=O)NC(=O)c3ccccc3)[C@H]2O)c(=O)n(C)c1=O |  |  |  |  |  |  |  |  | 22 | > 100 | > 100 | > 100 | 
Cc1cn([C@@H]2O[C@H](COC(=O)c3ccccc3)[C@@]3(OS(=O)(=O)C=C3NC(=O)NC(=O)c3ccccc3)[C@H]2O[Si](C)(C)C(C)(C)C)c(=O)n(C)c1=O |  |  |  |  |  |  |  |  | 100 | 2.2 | 2.2 | ≥ 5 | 
